Experimental data: article PMC6848909 (British Journal of Clinical Pharmacology, 2019)
Read-outs that look alike come from different tables or passages of the source. Marks after values point to notes of the source that are not given here.

Columns and labels:
[1] = format: in vivo, human; conditions: for Metabolic ratio of AUC0–inf, metabolite/belinostat / Metabolic ratio of Cmax, metabolite/belinostat: Cycle 1 Day −7, geometric mean (geometric SD)
[2] = Phase 1 safety: adverse events; format: in vivo, human
[3] = cited from earlier work
[4] = tested on: solid tumours or lymphomas; experiment: Tumour response by RECIST 1.1; format: in vivo, human
How it was run: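 CT scans were done at baseline and every 2 cycles, with response per RECIST 1.1. Dosing was IV over 30 min on days 1–5 of 21-day cycles, at doses set by liver-function cohort and dose level, after a single 400 mg/m2 dose on Cycle 1 Day −7. Cohorts were defined by bilirubin and AST relative to ULN.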

[5] = combination with 13‐cis‐retinoic acid; cited from earlier work
[6] = cited from earlier work; remark: listed apart in the source
[7] = patients with hepatocellular carcinoma; cited from earlier work
[8] = mild liver dysfunction (n = 25)
[9] = severe liver dysfunction (n = 15)
[10] = Dose level 1, mild (n = 9), at least possibly related
[11] = Dose level 1, moderate (n = 6), at least possibly related
[12] = Dose level 1, normal (n = 14), at least possibly related
[13] = Dose level 1, severe (n = 9), at least possibly related
[14] = Dose level 2, mild (n = 14), at least possibly related
[15] = Dose level 2, moderate (n = 6), at least possibly related
[16] = Dose level 2, severe (n = 5), at least possibly related

In the case of `O=C(/C=C/c1cccc(S(=O)(=O)Nc2ccccc2)c1)NO[C@@H]1O[C@H](C(=O)O)[C@@H](O)[C@H](O)[C@H]1O` [Belinostat glucuronide, belinostat glucuronide], the “Metabolic ratio of AUC0–inf, metabolite/belinostat” value [1, 8] is reported as 21.8 (1.63) ^d, the “Metabolic ratio of Cmax, metabolite/belinostat” value [1, 8] is reported as 3.57(1.47) ^c and the “Metabolic ratio of AUC0–inf, metabolite/belinostat” value ([1]; normal liver function (n = 14)) is reported as 18.7 (1.63). The “Metabolic ratio of Cmax, metabolite/belinostat” value ([1]; normal liver function (n = 14)) was 3.78 (1.47), the “Metabolic ratio of AUC0–inf, metabolite/belinostat” value [1, 9] was 17.7 (1.91) and the “Metabolic ratio of Cmax, metabolite/belinostat” value [1, 9] was 2.85 (1.51).
In the case of `O=C(/C=C/c1cccc(S(=O)(=O)Nc2ccccc2)c1)NO` [Belinostat, belinostat], the “Patients with at least 1 grade ≥ 3 adverse event at least possibly related to study drug” value (shortened to “Patients … to study drug”) ([2]; All dose levels, all patients, n = 66) is reported as 14 (21.2) number (%) of patients, the “Patients … to study drug” value ([2]; All dose levels, mild dysfunction, n = 23) is reported as 4 (17.4) number (%) of patients and the “Patients … to study drug” value ([2]; All dose levels, moderate dysfunction, n = 12) is reported as 3 (25) number (%) of patients. The “Patients … to study drug” value ([2]; All dose levels, normal liver function, n = 14) was 5 (35.7) number (%) of patients, the “Patients … to study drug” value ([2]; All dose levels, severe dysfunction, n = 17) was 2 (11.8) number (%) of patients and the “Patients … to study drug” value ([2]; Dose level 1 (250 mg/m^2), severe dysfunction, n = 9) was 1 (11.1) number (%) of patients. The “Patients … to study drug” value ([2]; Dose level 1 (500 mg/m^2), moderate dysfunction, n = 6) was 1 (16.7) number (%) of patients, the “Patients … to study drug” value ([2]; Dose level 1 (750 mg/m^2), mild dysfunction, n = 9) was 1 (11.1) number (%) of patients and the “Patients … to study drug” value ([2]; Dose level 1 (1000 mg/m^2), normal liver function, n = 14) was 5 (35.7) number (%) of patients. For the same compound, the “Patients … to study drug” value ([2]; Dose level 1, all patients, n = 38) was 8 (21.1) number (%) of patients, the “Anaemia, Grade 2” value [2, 10] was 1 number of patients and the “Fatigue, Grade 2” value [2, 10] was 1 number of patients. The “Fatigue, Grade 3” value [2, 10] was 1 number of patients, the “Vomiting, Grade 2” value [2, 10] was 1 number of patients and the “Anaemia, Grade 2” value [2, 11] was 3 number of patients. The “Fatigue, Grade 2” value [2, 11] was 1 number of patients, the “Lymphocyte count decreased, Grade 2” value [2, 11] was 1 number of patients and the “Lymphocyte count decreased, Grade 3” value [2, 11] was 1 number of patients. For the same compound, the “Anaemia, Grade 2” value [2, 12] was 1 number of patients, the “Anaemia, Grade 3” value [2, 12] was 1 number of patients and the “Fatigue, Grade 2” value [2, 12] was 2 number of patients. For the same compound, the “Fatigue, Grade 3” value [2, 12] was 1 number of patients, the “Lymphocyte count decreased, Grade 2” value [2, 12] was 1 number of patients and the “Lymphocyte count decreased, Grade 3” value [2, 12] was 3 number of patients. For the same compound, the “Nausea, Grade 2” value [2, 12] was 3 number of patients, the “Vomiting, Grade 2” value [2, 12] was 1 number of patients and the “Fatigue, Grade 2” value [2, 13] was 1 number of patients. For the same compound, the “Vomiting, Grade 2” value [2, 13] was 1 number of patients, the “Lung infection, Grade 5” value ([2]; Dose level 1, severe (n = 9), possibly related) was 1 number of patients and the “Patients … to study drug” value ([2]; Dose level 2 (350 mg/m^2), severe dysfunction, n = 8) was 1 (12.5) number (%) of patients. For the same compound, the “Patients … to study drug” value ([2]; Dose level 2 (750 mg/m^2), moderate dysfunction, n = 6) was 2 (33.3) number (%) of patients, the “Patients … to study drug” value ([2]; Dose level 2 (1000 mg/m^2), mild dysfunction, n = 14) was 3 (21.4) number (%) of patients and the “Patients … to study drug” value ([2]; Dose level 2, all patients, n = 28) was 6 (21.4) number (%) of patients. For the same compound, the “Anaemia, Grade 2” value [2, 14] was 3 number of patients, the “Fatigue, Grade 2” value [2, 14] was 2 number of patients and the “Fatigue, Grade 3” value [2, 14] was 2 number of patients. For the same compound, the “Lymphocyte count decreased, Grade 2” value [2, 14] was 4 number of patients, the “Nausea, Grade 2” value [2, 14] was 3 number of patients and the “Vomiting, Grade 2” value [2, 14] was 1 number of patients. For the same compound, the “Vomiting, Grade 3” value [2, 14] was 1 number of patients, the “Anaemia, Grade 2” value [2, 15] was 1 number of patients and the “Bilirubin increased, Grade 2” value [2, 15] was 1 number of patients. For the same compound, the “Bilirubin increased, Grade 3” value [2, 15] was 2 number of patients, the “Fatigue, Grade 2” value [2, 15] was 1 number of patients and the “Fatigue, Grade 3” value [2, 15] was 2 number of patients. For the same compound, the “Anaemia, Grade 2” value [2, 16] was 1 number of patients, the “Lymphocyte count decreased, Grade 2” value [2, 16] was 2 number of patients and the “Grade 2 or greater anaemia attributed to the study drug” value ([2]; all treated patients) was 17.1%. For the same compound, the “Grade 2 or greater fatigue attributed to the study drug” value ([2]; all treated patients) was 21.9%, the “Grade 2 or greater lymphopenia attributed to the study drug” value ([2]; all treated patients) was 18.8% and the “Patients with grade ≥ 3 toxicity” value ([2]; mild cohort (4/23)) was 17.4%. The DLTs ([2]; mild cohort, DL 2 (1000 mg/m^2), 6 evaluable patients) was “no DLTs”, the “Patients with grade ≥ 3 toxicity” value ([2]; moderate cohort (3/12)) was 25% and the DLTs ([2]; moderate cohort, DL 2 (750 mg/m^2), 3 evaluable patients) was “no DLTs”. For the same compound, the “Patients with a grade ≥ 3 AE” value ([2]; normal cohort (5/14)) was 35.7%, the MTD ([2]; patients with mild dysfunction, same as recommended phase 2 dose) was 1000 mg/m^2/day and the DLTs ([2]; severe cohort, DL 1 (250 mg/m^2), 6 evaluable patients, grade 5 lung infection) was 1. The “% of dose by glucuronidation (UGT1A1 and UGT2B7), clinical mass balance” value [3] was 41.4%, the “% of dose by methylation, clinical mass balance” value [3] was 1.9% and the “Total administered belinostat excreted unchanged in the urine” value [3] was “up to 2%”. The “Complete or partial responses” value ([4]; any of the 4 cohorts) was “No complete or partial responses”, the “Patients with stable disease” value ([4]; of 47 patients evaluable for response) was 28% and the “Patients with stable disease” value ([4]; of 47 patients evaluable for response, after the first 2 cycles) was 13 patients. For the same compound, the “Patients with stable disease” value ([4]; on DL 1) was 11 patients, the “Patients with stable disease” value ([4]; on DL 2) was 2 patients and the “Time on study treatment, median” value ([4]; patients with stable disease) was 4 21‐day cycles. For the same compound, the “Time on study treatment, range” value ([4]; patients with stable disease) was 2–12 cycles, the “Clearance as % of liver blood flow (extraction)” value ([1]; normal liver function, clearance 661 mL/min/m^2) was 76% and the “Increase in half‐life from normal to severe” value ([1]; normal vs severe liver dysfunction cohort, not statistically significant) was 33%. The “MTD (not reached)” value [5] was no less than 2000 mg/m^2/day, the “Patients who experienced DLT” value ([6]; at 1200 mg/m^2/day) was 3 of 5 and the “Recommended phase 2 dose” value ([6]; days 1–5 of a 21‐day cycle) was 1000 mg/m^2/day. The “MTD (not reached at highest dose tested)” value [7] was no less than 1400 mg/m^2/day.
